Laboratory results: ChEMBL document CHEMBL1130313, “1-[(omega-aminoalkyl)amino]-4-[N-(omega-aminoalkyl)carbamoyl]-9-oxo-9, 10-dihydroacridines as intercalating cytotoxic agents: synthesis, DNA binding, and biological evaluation” (J Med Chem, 1997)

Legend:
[1] = tested on: A2780; assay: Cytotoxic potency required to inhibit A2780 cell growth by 50% after cell drug contact for 96 hrs; assay type: functional, cell-based; conditions: Homo sapiens, A2780, 96 h
How it was run: (§1)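 Human ovarian carcinoma (A2780, CH1, SKOV-3) or melanoma G-361 cells were plated at 100-5000 cells and allowed to adhere overnight. Aqueous drug at pH 7.0, diluted from DMSO stock, was applied at various concentrations for 96 h continuous exposure at 37 °C. Growth was measured by sulforhodamine B protein staining. IC50 is 50% growth inhibition versus untreated controls.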

[2] = tested on: L1210; assay: Cytotoxic potency required to inhibit L1210 cell growth by 50% after cell drug contact for 48 hrs; assay type: functional, cell-based; conditions: Mus musculus, L1210, 48 h
How it was run: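 Mouse L1210 leukemia cells at 5 × 10^4 cells/mL were exposed for 48 h at 37 °C to aqueous drug solutions (≤0.5% v/v DMSO). Surviving cells were counted by Coulter counter against drug-free controls to give IC50. Assays were done in duplicate.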

[3] = tested on: CH1; assay: Cytotoxic potency required to inhibit CH1 cell growth by 50%; assay type: functional, cell-based; conditions: Homo sapiens; how it was run: as §1
[4] = tested on: Nucleic Acid; assay: Concentration required to give 50% fluorescence quenching of bound ethidium for [ethidium]: [(poly dG-dC)]2 DNA in ratio of 0.1:1 at pH 5; assay type: nucleic-acid assay
How it was run: (§2)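 Q (quenching) assay at pH 5: DNA at 20 μM DNAp (CT-DNA, [poly(dA-dT)]2 or [poly(dG-dC)]2) with 2 μM ethidium bromide. Buffer is 9.3 mM NaCl, 2 mM NaOAc, 0.1 mM EDTA, 0.01 M ionic strength. Drug (stock ~5 mM in DMSO) is added serially at 20 °C. Fluorescence is read with excitation 546 nm and emission 595 nm. Q is the concentration halving bound-ethidium fluorescence; mean of three.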

[5] = tested on: Nucleic Acid; assay: Concentration required to give 50% fluorescence quenching of bound ethidium for [ethidium]: [poly(dA-dT)]2 DNA in ratio of 0.1:1 at pH 5; assay type: nucleic-acid assay; how it was run: as §2
[6] = tested on: Calf thymus DNA; assay: Inhibitory concentration against ethidium:Calf thymus DNA(0.1:1) binding at pH 5; assay type: nucleic-acid assay; conditions: Bos taurus; how it was run: as §2
[7] = tested on: Calf thymus DNA; assay: Inhibitory concentration against ethidium:Calf thymus DNA (1.26:1) binding at pH 7; assay type: nucleic-acid assay; conditions: Bos taurus
How it was run: (§3)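 Ethidium displacement at pH 7: 1.26 μM ethidium bromide with 1 μM CT-DNA in 10 mM TES, 0.1 mM EDTA. Drug (stock ~5 mM in DMSO) is titrated in at 20 °C. Read-out is excitation 546 nm, emission 595 nm. C50 is the drug concentration cutting bound-ethidium fluorescence by 50%; mean of three determinations.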

[8] = tested on: Calf thymus DNA; assay: Inhibitory concentration against ethidium:calf thymus DNA (1.26:1) binding at pH 5; assay type: nucleic-acid assay; conditions: Bos taurus
How it was run: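 Ethidium displacement at pH 5: 1.26 μM ethidium bromide with 1 μM CT-DNA in 9.3 mM NaCl, 2 mM NaOAc, 0.1 mM EDTA. Drug (stock ~5 mM in DMSO) is added serially at 20 °C. Fluorescence is read with excitation 546 nm and emission 595 nm. C50 is the concentration reducing bound-ethidium fluorescence by 50%; mean of three.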

[9] = tested on: SK-OV-3; assay: Cytotoxic potency required to inhibit SKOV-3 cell growth 50%; assay type: functional, cell-based; conditions: Homo sapiens; how it was run: as §1
[10] = tested on: CH1; assay: Cytotoxic potency against CH1 cell proliferation; assay type: functional, cell-based; conditions: Homo sapiens; how it was run: as §1
[11] = tested on: G-361; assay: Cytotoxic potency required to inhibit G-361 cell growth by 50%; assay type: functional, cell-based; conditions: Homo sapiens; how it was run: as §1
[12] = Partition coefficient (logP); assay type: physicochemical; conditions: octanol/water
[13] = tested on: HT-29; assay: Cytotoxic potency required to inhibit HT-29 cell growth by 50% after cell drug contact for 144 hrs; assay type: functional, cell-based; conditions: Homo sapiens, HT-29, 144 h
[14] = tested on: Calf thymus DNA; assay: Inhibitory concentration against ethidium:Calf thymus DNA(1.26:1) binding at pH 7; assay type: nucleic-acid assay; conditions: Bos taurus; how it was run: as §3

Q [4] [µM] | Q [5] [µM] | Q [6] [µM] | C50 [7] [µM] | C50 [8] [µM] | logP [12] | C50 [14] [µM] | Structure (SMILES) | IC50 [1] [nM] | IC50 [2] [nM] | IC50 [3] [nM] | IC50 [9] [nM] | IC50 [10] [nM] | IC50 [11] [nM] | IC50 [13] [nM]
6.5 | 5.3 | 5.8 | 0.69 | 3.1 | 5.32 |  | COc1ccc2nc3c(C(=O)NCCN(C)C)ccc(NCCN(C)C)c3c(O)c2c1 | 57 | 410 | 490 | 420 |  | 1250 | 500
6.6 | 3.2 | 4.8 | 0.38 | 3.2 | 5.76 |  | CN(C)CCCNC(=O)c1ccc(NCCCN(C)C)c2c(O)c3ccccc3nc12 | 110 | 520 | 335 | 400 |  | 3600 | 580
5.4 | 4.4 | 4.8 | 0.37 | 2.2 | 4.77 |  | CN(C)CCNC(=O)c1ccc(NCCN(C)C)c2c(O)c3cc(O)ccc3nc12 | 51 | 140 | 640 | 170 |  | 300 | 2000
15 | 13 | 14 | 0.94 | 4.8 | 4.21 |  | CN(C)CCNC(=O)c1ccc(N(C)CCN(C)C)c2c(O)c3ccccc3nc12 | 410 | 1650 | 3400 | 1000 |  | 1500 | 3000
2.4 | 1.8 | 2.1 | 0.17 | 0.61 | 5.68 |  | CN(C)CCNC(=O)c1ccc(NCCN(C)C)c2c(O)c3cc([N+](=O)[O-])ccc3nc12 | 42 | 460 | 175 | 210 |  | 1800 | 190
4.7 | 3.8 | 4.2 | 0.35 | 2 | 4.09 |  | CN(C)CCNC(=O)c1ccc(NCCNCCO)c2c(O)c3ccccc3nc12 | 17 | 35 | 16 | 170 |  | 280 | 140

The remaining lines, values behind:

Structure (SMILES) | Q [4] [µM] | Q [5] [µM] | Q [6] [µM] | C50 [7] [µM] | C50 [8] [µM] | logP [12] | C50 [14] [µM] | IC50 [1] [nM] | IC50 [2] [nM] | IC50 [3] [nM] | IC50 [9] [nM] | IC50 [10] [nM] | IC50 [11] [nM] | IC50 [13] [nM]
Nc1ccc2c(O)c3ccc(N)cc3nc2c1 | 280 | > 400 | 340 | 630 | 660 |  |  | 37000 | 35000 | > 100000 | > 100000 |  |  | 
CN(C)CCNC(=O)c1ccc(NCCN(C)C)c2c(=O)c3ccccc3[nH]c12 | 3.5 | 3.1 | 3.3 | 0.34 | 1.1 | 5.12 |  | 15 | 44 |  | 400 | 20 | 15 | 94
Nc1ccc2cc3ccc(N)cc3nc2c1 | 14 | 24 | 20 |  |  |  |  |  |  |  |  |  |  | 
O=C1c2c(O)ccc(O)c2C(=O)c2c(NCCNCCO)ccc(NCCNCCO)c21 [MITOXANTRONE] | 0.37 | 0.32 | 0.34 | 0.037 | 0.021 |  |  | 0.55 | 0.4 | 2.65 |  |  | 0.65 | 10
O=C(NCCN1CCCCC1)c1ccc(NCCN2CCCCC2)c2c(O)c3ccccc3nc12 | 5.6 | 3.4 | 4.4 | 0.28 | 0.83 | 7.73 |  | 24 | 1200 | 1200 | 620 |  | 670 | 450
Cn1cc(NC(=O)c2cc(NC(=O)c3cc(NC=O)cn3C)cn2C)cc1C(=O)NCCC(=N)N | 130 | 1.6 | 39.5 | 1.3 | 5 |  |  |  |  |  |  |  |  | 
O=C(NCCNCCO)c1ccc(NCCNCCO)c2c(O)c3ccccc3nc12 | 4.1 | 2.6 | 3.2 |  | 1.7 | 3.15 | 0.36 | 4800 | 4000 | 165 | 21500 |  | 15500 | > 23000
c1ccc2nc3ccccc3cc2c1 [ACRIDINE] | 22 | 26 | 24 | 320 | 142 |  |  | > 100000 |  |  |  |  |  | 
CCN(CC)CCNC(=O)c1ccc(NCCN(CC)CC)c2c(O)c3ccccc3nc12 | 36 | 19 | 27 | 2.3 | 20 | 7.25 |  | 760 | 3300 | 1250 | 2400 |  | 6200 | 5700
N=C(N)c1ccc(/N=N/Nc2ccc(C(=N)N)cc2)cc1 | 19 | 5 | 9 | 1.5 | 4.4 |  |  |  |  |  |  |  |  | 
O=c1c2ccccc2[nH]c2ccccc12 [ACRIDONE] | 340 | > 500 | > 400 |  |  |  |  | > 100000 | > 100000 | 77000 | > 100000 |  | > 100000 | 
O=C(NCCN1CCOCC1)c1ccc(NCCN2CCOCC2)c2c(O)c3ccccc3nc12 | 6 | 3.7 | 4.8 | 3.7 | 16 | 4.42 |  | 1500 | 440 | 1250 | 7400 |  | 7200 | 4500
COc1cc(NS(C)(=O)=O)ccc1Nc1c2ccccc2nc2ccccc12 | 4.5 | 25 | 3.8 |  | 8.9 |  |  |  |  |  |  |  |  | 
